For assay [1], the system named is Pan troglodytes. The assay can be described thus: Compound was tested for the oral natriuretic activity in chimpanzee at the dose 5 mg/kg expressed as excretion rate in microequiv of Na+/min. It counts as functional. The gist of the method:
(§1)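 GFR measured by iv pyrogen-free inulin. Inulin and urate clearances and Na+, K+, Cl- excretion rates measured by Auto Analyzer. Control values averaged over three 20-min periods. Compound given orally as aqueous solution via nasal catheter. Response is the mean of eight 15–20 min periods minus control, from single experiments.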

Assay [2] deals with Rattus norvegicus. Briefly: Compound was tested for the oral natriuretic activity in female rats at the dose 9 mg/kg; mequiv of Na+ x 100 / cage. It counts as functional. The gist of the method:
(§2)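 Female Charles River rats (150–170 g) were kept overnight on a sugar diet with water ad libitum. Compound was dosed po in a final vehicle of 4% DMF in water with Tween 80, alongside concurrent vehicle placebo. Rats were housed three per metabolism cage and urine was collected over 0–5 h. Na+ is reported as mequiv ×100 per cage, as the geometric mean of three cages per dose.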

The subject of assay [3] is Pan troglodytes. Briefly: Compound was tested for the oral diuretic activity in chimpanzee at the dose 5 mg/kg expressed as excretion rate in microequiv of K+/min. It counts as functional, Urine. The method in brief: as §1
In assay [4] the test system is Pan troglodytes. Briefly: Compound was tested for the oral diuretic activity in chimpanzee at the dose 5 mg/kg expressed as excretion rate in microequiv of Cl-/min. It counts as functional, Urine. The method in brief: as §1
The nature of assay [5]: Compound was tested for the ratio of clearance of urate to clearance of inulin levels at 5 mg/kg in Chimpanzee. The assay is classed as functional. The gist of the method: as §1
Assay [6] concerns Rattus norvegicus. Briefly: Compound was tested for the oral natriuretic activity in female rats at the dose 81 mg/kg; mequiv of Na+ x 100 / cage. The assay is classed as functional. The gist of the method: as §2
For assay [7], the system named is Rattus norvegicus. Briefly: Compound was tested for the oral natriuretic activity in female rats at the dose 3 mg/kg; mequiv of Na+ x 100 / cage. It counts as functional. The method in brief:
as §2

The test system of assay [8] is Rattus norvegicus. The assay can be described thus: Compound was tested for the oral natriuretic activity in female rats at the dose 27 mg/kg; mequiv of Na+ x 100 / cage. It counts as functional. The method in brief: as §2
In assay [9] the test system is Pan troglodytes. The assay can be described thus: Compound was tested for the oral natriuretic activity in chimpanzee at 5 mg/kg by observing the excretion rates of sodium; µequiv of Na+/min.
Assay [10] concerns Pan troglodytes. Briefly: Compound was tested for the oral natriuretic activity in chimpanzee at the dose 0.1 mg/kg expressed as excretion rate in microequiv of Na+/min. It counts as functional. The gist of the method: as §1
Assay [11] concerns Pan troglodytes. Briefly: Compound was tested for the oral diuretic activity in chimpanzee at the dose 0.1 mg/kg expressed as excretion rate in microequiv of Cl-/min. It counts as functional, Urine. The method in brief:
as §1

For assay [12], the system named is Pan troglodytes. The assay can be described thus: Compound was tested for the oral diuretic activity in chimpanzee at the dose 0.1 mg/kg expressed as excretion rate in microequiv of K+/min. It counts as functional, Urine. The gist of the method: as §1

Consider `NS(=O)(=O)c1cc2c(cc1Cl)NCNS2(=O)=O` [HYDROCHLOROTHIAZIDE], for which the Excretion rate was 144 in the assay with Pan troglodytes [1], 112 in the assay with Rattus norvegicus [2], 73 in the assay on Pan troglodytes [3] and 198 with Pan troglodytes [4].

For the compound `CC1(c2ccccc2)Cc2cc(OCC(=O)O)c(Cl)c(Cl)c2C1=O` (centres undefined) [INDACRINONE], the Ratio in assay [5] was 0.38. Also, the Excretion rate in the assay on Pan troglodytes [1] is reported as 409; in the assay on Rattus norvegicus [6] it was 189; with Rattus norvegicus [2], 97; with Rattus norvegicus [7] it was 86; with Pan troglodytes [3], 108; in the assay on Rattus norvegicus [8] it was 129. Moreover, the Excretion rate in the assay on Pan troglodytes [4] is 539.

Take `NS(=O)(=O)c1cc(C(=O)O)c(NCc2ccco2)cc1Cl` [FUROSEMIDE]: in assay [5], the Ratio was -0.02. Further, the Excretion rate in the assay on Pan troglodytes [9] stood at 1040 µequiv/min; in the assay with Rattus norvegicus [6], 244; with Rattus norvegicus [2] it was 7; in the assay on Rattus norvegicus [8], 125.

On to `CCC1C(=O)c2c(Cl)c(Cl)c3c(c2C1c1ccccc1)CC(C(=O)O)O3` (centres undefined), for which the Ratio in assay [5] came to 0.16. In addition, the Excretion rate in the assay on Pan troglodytes [1] was 820; with Rattus norvegicus [6] it was 87; in the assay with Rattus norvegicus [2], 109; in the assay on Rattus norvegicus [7], 94; in the assay on Rattus norvegicus [8] it was 82.

Regarding `O=C(O)[C@H]1Cc2c3c(c(Cl)c(Cl)c2O1)C(=O)C1(CCCC1)C3` (stereo in doubt; 4d), the Ratio in assay [5] (5 mg/kg) worked out at 0. In addition, the Excretion rate in the assay on Pan troglodytes [1] (5 mg/kg) is 1500; with Rattus norvegicus [6] it was 432; in the assay with Rattus norvegicus [2] (9 mg/kg), 323; in the assay on Rattus norvegicus [7] (3 mg/kg), 224; in the assay with Pan troglodytes [3], 274; in the assay on Rattus norvegicus [8], 349. Besides, the Excretion rate with Pan troglodytes [4] is given as 1990.

Turning to `CC1(C2CCCC2)Cc2cc(OCC(=O)O)c(Cl)c(Cl)c2C1=O` (centres undefined), the Ratio in [5] amounted to 0.2. Moreover, the Excretion rate amounted to 425 in the assay with Pan troglodytes [1], 64 in the assay with Pan troglodytes [3] and 367 in the assay on Pan troglodytes [4].

In the case of `CCCC1Cc2c3c(c(C)c(C)c2C1=O)OC(C(=O)O)C3` (centres undefined), the Ratio in [5] came out at 0.01. Besides, the Excretion rate in the assay on Pan troglodytes [1] is recorded as 252.

As to `CCCC1Cc2c(c(C)c(C)c3oc(C(=O)O)cc23)C1=O` (centres undefined), the Ratio in assay [5] was 0.01. The Excretion rate was 0 in the assay with Pan troglodytes [1]; 28 in the assay with Rattus norvegicus [6]; 16 in the assay with Rattus norvegicus [2]; 15 in the assay on Rattus norvegicus [7]; 32 with Rattus norvegicus [8].

As for `O=C(O)COc1cc2c(c(Cl)c1Cl)C(=O)C1(CCCC1)C2`, the Ratio in assay [5] is 0.14. For the same compound, the Excretion rate in the assay on Pan troglodytes [1] is given as 321; in the assay with Pan troglodytes [3] it was 42; with Pan troglodytes [4], 399.

`CC1(c2ccccc2)Cc2c3c(c(Cl)c(Cl)c2C1=O)O[C@H](C(=O)O)C3` (some centres undefined): the Ratio in assay [5] is on record as 0.09. Further, the Excretion rate in the assay on Rattus norvegicus [6] is listed as 388; in the assay on Rattus norvegicus [2] it was 267; in the assay with Rattus norvegicus [7], 189; in the assay with Rattus norvegicus [8], 281; in the assay on Pan troglodytes [10], 1305; with Pan troglodytes [11], 1532. For the same compound, in the assay on Pan troglodytes [12], the Excretion rate was found to be 88.

For `CCCN(CCC)S(=O)(=O)c1ccc(C(=O)O)cc1` [PROBENECID], in [5], the Ratio is recorded as 0.05.

`CC1(C2CCCC2)Cc2c3c(c(Cl)c(Cl)c2C1=O)O[C@@H](C(=O)O)C3` (some centres undefined): the Ratio in assay [5] is reported as -0.04. For the same compound, the Excretion rate with Pan troglodytes [1] was 437; in the assay with Rattus norvegicus [6], 340; in the assay on Rattus norvegicus [2] it was 223; with Rattus norvegicus [7] it was 127; in the assay with Pan troglodytes [3], 63; with Rattus norvegicus [8], 279. In addition, the Excretion rate with Pan troglodytes [4] stood at 614.
